Assay results reported in ChEMBL document CHEMBL5149984, “Discovery of HN37 as a Potent and Chemically Stable Antiepileptic Drug Candidate” (J Med Chem, 2021).
pIC50: −log10 of the molar value.

Tests used:
Mus musculus [1] = test: Anticonvulsant activity in MES induced Kunming mouse model of seizure at 30 mg/kg, po after 1 hr; assay type: functional
Method in brief: (§1)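 MES test in male KM mice. Compounds freshly suspended in 0.5% CMC-Na and given by gavage at 20 mL/kg; 160 V stimulus through ear clips. Protection scored as absence of hindlimb tonic extension; time course at 0.25, 0.5, 1 and 2 h, otherwise tested at 1 h. ED50 from dose−response by nonlinear regression; Fisher's exact test versus vehicle.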

[2] = Neurotoxicity in po dosed Kunming mouse assessed as motor impairment after 1 hr by rotarod test; assay type: toxicity, organism-based; settings: in vivo
Method in brief: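 Male KM mice dosed intragastrically with compound freshly suspended in 0.5% CMC-Na. Rotarod performance scored 1 h after dosing as the fraction of animals showing motor impairment. Fisher's exact test versus vehicle; TD50 from nonlinear dose−response fit.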

[3] = target: T1, Potassium voltage-gated channel subfamily KQT member 1 (Homo sapiens, UniProt P51787); test: Agonist activity at human KCNQ1 channel expressed in CHO cells assessed as amplitude change of outward current at 10 uM by patch clamp method; assay type: cell-based
T1 sequence (P51787 whole entry): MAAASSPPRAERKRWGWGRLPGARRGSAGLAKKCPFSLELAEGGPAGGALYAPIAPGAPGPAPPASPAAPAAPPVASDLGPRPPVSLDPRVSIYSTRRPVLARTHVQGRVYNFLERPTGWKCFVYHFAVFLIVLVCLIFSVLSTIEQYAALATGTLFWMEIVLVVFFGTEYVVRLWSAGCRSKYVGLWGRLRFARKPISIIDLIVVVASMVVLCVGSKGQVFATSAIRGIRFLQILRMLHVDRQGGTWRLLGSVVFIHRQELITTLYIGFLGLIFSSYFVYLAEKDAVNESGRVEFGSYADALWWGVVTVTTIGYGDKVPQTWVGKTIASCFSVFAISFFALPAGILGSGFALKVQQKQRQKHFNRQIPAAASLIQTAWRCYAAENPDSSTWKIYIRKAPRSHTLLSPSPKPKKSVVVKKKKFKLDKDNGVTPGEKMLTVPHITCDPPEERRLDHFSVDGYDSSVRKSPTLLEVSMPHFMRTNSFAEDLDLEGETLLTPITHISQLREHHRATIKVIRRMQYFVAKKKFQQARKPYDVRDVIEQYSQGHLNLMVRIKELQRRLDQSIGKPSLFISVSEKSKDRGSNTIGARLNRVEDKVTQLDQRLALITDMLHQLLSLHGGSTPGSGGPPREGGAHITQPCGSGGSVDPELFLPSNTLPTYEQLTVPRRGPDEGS
Method in brief: (§2)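 Whole-cell patch clamp at room temperature on CHO cells (DMEM/F12, 10% FBS) transiently co-transfected with EGFP and hKCNQ1, rKCNQ2, rKCNQ3 A278T, hKCNQ4 or hKCNQ5; KCNQ2/3 at 1:1 cDNA ratio. Pipette solution 145 mM KCl, 5 mM MgATP, pH 7.3; bath 140 mM NaCl, 5 mM KCl, pH 7.4, under perfusion. V1/2 from Boltzmann fits; I/I0 is current amplitude with versus without compound; n = 4−6.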

Mus musculus [4] = test: Anticonvulsant activity in MES induced Kunming mouse model of seizure at 60 mg/kg, po; assay type: functional; method in brief: as §1
[5] = Ratio of AUC(0 to t) in Sprague-Dawley rat brain to plasma at 6 mg/kg, po measured upto 24 hrs by LC-MS/MS method; assay type: ADME, organism-based; settings: brain and plasma
Method in brief: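 Male SD rats (180−220 g) given single oral doses of 2, 6 and 20 mg/kg; handled as in the mouse PK study (fasted 12 h before and 2 h after dosing, 5% DMSO/5% Tween 80/90% saline formulation). In a separate 6 mg/kg p.o. set, blood and brain were sampled together. Plasma and brain levels by LC−MS/MS.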

[6] = Ratio of TC50 for Kunming mouse to EC50 for anticonvulsant activity in Kunming mouse; assay type: toxicity
Method in brief: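 Male KM mice dosed orally in 0.5% CMC-Na and killed straight after the 1 h MES or rotarod test. Brain and plasma levels measured by LC−MS/MS. EC50 and TC50 fitted by nonlinear regression of protection or motor impairment against mean brain concentration; ratio = TC50,brain/EC50,brain.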

Cytochrome P450 3A4 [7] = target: T2, Cytochrome P450 3A4 (Homo sapiens, UniProt P08684); test: Time dependent inhibition of human liver microsome CYP3A4 preincubated for 0.5 hrs in presence or absence of NADPH followed by testosterone addition by LC-MS/MS method; assay type: ADME, microsomes
T2 sequence (P08684 whole entry): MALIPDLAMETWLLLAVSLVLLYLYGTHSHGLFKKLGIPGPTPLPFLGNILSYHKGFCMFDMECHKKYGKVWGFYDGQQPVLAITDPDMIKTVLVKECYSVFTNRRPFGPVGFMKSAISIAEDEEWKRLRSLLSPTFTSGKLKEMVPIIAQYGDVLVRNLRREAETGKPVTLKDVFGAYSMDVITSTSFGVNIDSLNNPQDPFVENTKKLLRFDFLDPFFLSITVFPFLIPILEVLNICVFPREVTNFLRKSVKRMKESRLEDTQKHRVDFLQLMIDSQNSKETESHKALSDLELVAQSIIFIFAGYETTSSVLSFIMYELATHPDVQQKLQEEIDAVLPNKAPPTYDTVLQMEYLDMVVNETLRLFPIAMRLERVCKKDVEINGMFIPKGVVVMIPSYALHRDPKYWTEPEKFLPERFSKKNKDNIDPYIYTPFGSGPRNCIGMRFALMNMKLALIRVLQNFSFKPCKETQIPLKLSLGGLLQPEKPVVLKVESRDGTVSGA
Method in brief: (§3)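 Human liver microsomes preincubated 0.5 h with 0.10–50 μM test compound, with or without NADPH, then CYP-specific probe substrate added and incubation continued. Metabolite measured by LC-MS/MS; % activity remaining relative to no-compound control; IC50 fitted by Probit model. For CYP3A4, midazolam 1′-hydroxylation and testosterone 6β-hydroxylation were read separately.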

[8] = Drug concentration in Kunming mouse plasma at 5 mg/kg; assay type: ADME, organism-based; settings: in vivo
Method in brief: (§4)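 Male KM mice (18−24 g) fasted 12 h before and 2 h after dosing, given 5 mg/kg orally in 5% DMSO/5% Tween 80/90% normal saline (n = 3 per time point). Aortic blood taken at 0.25–24 h and whole brain collected. Acetonitrile extraction with internal standard, then LC−MS/MS. Bioavailability calculated against the 2 mg/kg i.v. arm.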

CYP2C8 = CYP2C8 (Homo sapiens, UniProt P10632); test: Ratio of IC50 for human liver microsome CYP2C8 in absence of NADPH to IC50 for human liver microsome CYP2C8 in presence of NADPH; settings: liver microsomes, read-out: Ratio IC50
CYP2C8, sequence (P10632 whole entry): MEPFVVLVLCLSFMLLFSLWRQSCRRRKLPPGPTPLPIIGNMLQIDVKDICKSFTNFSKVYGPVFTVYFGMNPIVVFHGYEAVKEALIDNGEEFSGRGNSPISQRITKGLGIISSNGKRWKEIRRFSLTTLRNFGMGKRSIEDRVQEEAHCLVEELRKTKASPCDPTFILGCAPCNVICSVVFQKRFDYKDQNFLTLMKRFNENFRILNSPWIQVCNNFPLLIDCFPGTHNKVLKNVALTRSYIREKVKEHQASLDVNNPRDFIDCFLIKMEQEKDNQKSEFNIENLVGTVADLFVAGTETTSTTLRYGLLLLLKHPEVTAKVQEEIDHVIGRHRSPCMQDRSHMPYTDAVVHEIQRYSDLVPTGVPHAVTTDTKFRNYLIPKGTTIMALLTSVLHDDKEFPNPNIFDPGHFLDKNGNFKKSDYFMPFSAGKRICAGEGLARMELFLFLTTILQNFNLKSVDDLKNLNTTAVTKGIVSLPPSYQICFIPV

Cytochrome P450 3A4 [9] = target: T2, Cytochrome P450 3A4; test: Time dependent inhibition of human liver microsome CYP3A4 preincubated for 0.5 hrs in presence or absence of NADPH followed by midazolam addition by LC-MS/MS method; assay type: ADME, microsomes; method in brief: as §3
[10] = AUC(0 to t) in Sprague-Dawley rat brain at 6 mg/kg, po measured upto 24 hrs by LC-MS/MS method; assay type: ADME, organism-based; set-up: dose 6 mg/kg, time < 24 hrs, route po
Method in brief: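 Separate experiment in male SD rats given 6 mg/kg orally; blood and brain concentrations measured concurrently. Samples extracted with acetonitrile (brain homogenized in 10 volumes acetonitrile and sonicated) and analysed by LC−MS/MS; AUC0−t by trapezoidal method.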

CHO = test: Agonist activity at rat KCNQ3 A278T mutant expressed in CHO cells assessed as amplitude change of outward current at 0.1 uM by patch clamp method; assay type: cell-based; settings: filed as agonist; method in brief: as §2
[11] = Drug concentration in Kunming mouse brain at 5 mg/kg; assay type: ADME, organism-based; settings: in vivo, read-out: Ct; method in brief: as §4
Cytochrome P450 2C8 = Cytochrome P450 2C8 (Homo sapiens, UniProt P10632); test: Time dependent inhibition of human liver microsome CYP2C8 preincubated for 0.5 hrs in absence of NADPH followed by substrate addition by LC-MS/MS method; assay type: ADME, microsomes; method in brief: as §3
Cytochrome P450 2C8, sequence (P10632 whole entry): as above

[12] = Metabolic stability in rat liver microsomes assessed as half life; assay type: ADME, Microsome
CYP2C19 = CYP2C19 (Homo sapiens, UniProt P33261); test: Ratio of IC50 for human liver microsome CYP2C19 in absence of NADPH to IC50 for human liver microsome CYP2C19 in presence of NADPH; settings: liver microsomes, read-out: Ratio IC50
CYP2C19, sequence (P33261 whole entry): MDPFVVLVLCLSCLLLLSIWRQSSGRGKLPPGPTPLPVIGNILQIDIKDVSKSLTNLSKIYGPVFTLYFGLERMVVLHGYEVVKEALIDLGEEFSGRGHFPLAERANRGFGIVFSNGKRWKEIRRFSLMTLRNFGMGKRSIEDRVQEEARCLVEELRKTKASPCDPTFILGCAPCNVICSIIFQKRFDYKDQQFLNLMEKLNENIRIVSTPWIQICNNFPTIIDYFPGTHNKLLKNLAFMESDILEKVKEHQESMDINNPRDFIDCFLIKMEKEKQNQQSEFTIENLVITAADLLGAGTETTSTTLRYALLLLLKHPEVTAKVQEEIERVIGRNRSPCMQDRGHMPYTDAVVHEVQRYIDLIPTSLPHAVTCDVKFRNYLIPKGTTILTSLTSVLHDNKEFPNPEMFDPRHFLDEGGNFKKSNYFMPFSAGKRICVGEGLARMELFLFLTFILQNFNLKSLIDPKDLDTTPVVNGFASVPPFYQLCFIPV

| Compound | Activity (Mus musculus [1]) [%] | TD50 at 1 h ([2]; Kunming) [mg/kg] | Activity ([2]; po, 1 h, DDE = dose-dependent effect) | Activity [3] | Activity (Mus musculus [4]) [%] | Kp at 24 h [5] | selectivity ratio [6] | pIC50 (Cytochrome P450 3A4 [7]) | concentration [8] [nM] | IC50 shift (CYP2C8) | pIC50 (Cytochrome P450 3A4 [9]) | AUC(0-t) at 24 h [10] [ng·h/mL] | Activity (CHO) | concentration [11] [nM] | pIC50 (Cytochrome P450 2C8) | half-life [12] [min] | IC50 shift (CYP2C19) |
| --- | --- | --- | --- | --- | --- | --- | --- | --- | --- | --- | --- | --- | --- | --- | --- | --- | --- |
| CCOC(=O)Nc1ccc(NCc2ccc(F)cc2)cc1N [EZOGABINE] | 60 | 188 | Dde | 1.01 | 62.5 |  |  |  |  |  |  |  |  |  |  |  |  |
| C#CCN(Cc1ccc(F)cc1)c1cc(C)c(NC(=O)OC)c(C)c1 |  |  |  |  |  | 2.86 | 49.6 | < 4.30 | 110 | > 1.5 | < 4.30 | 1520 | 2.1 | 120 | 3.65 | 23.7 | < 1.5 |
